Measurements: ChEMBL document CHEMBL4431315, “Jatrophane Diterpenoids as Modulators of P-Glycoprotein-Dependent Multidrug Resistance (MDR): Advances of Structure-Activity Relationships and Discovery of Promising MDR Reversal Agents” (J Med Chem, 2016)
The source made the active and inactive calls. The rule behind the calls is not given here.

Assays:
[1] = Metabolic stability in Sprague-Dawley rat liver microsomes assessed as rate constant at 100 uM by HPLC-UV analysis; type: ADME, Microsome
Method in brief: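 Rat liver microsomes at 1 mg protein/mL final, compound at 100 μM final (from a 10 mM CH3CN stock), in 100 mM PBS with 3.0 mM MgCl2 and 1.0 mM NADPH, pH 7.4, 37 °C. Sampled at 0 to 180 min and stopped with ice-cold CH3CN. Control run without NADPH. Centrifuged supernatants analysed by HPLC-UV; three independent experiments in triplicate.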

[2] = Cytotoxicity against HLF cells assessed as inhibition of cell proliferation after 48 hrs by MTT assay; type: cell-based; settings: Homo sapiens
Method in brief: (§1)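 Seeded at 5 × 10^3 cells/well with graded compound levels, DMSO as negative control, 48 h. MTT added for 4 h, formazan dissolved in DMSO, OD read at 570 nm (reference 630 nm). IC50 by nonlinear regression; triplicate samples.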

[3] = molecular target: T1, ATP-dependent translocase ABCB1 (Homo sapiens, UniProt P08183); assay: Inhibition of P-gp mediated efflux in adriamycin-resistant human HepG2 cells assessed as intracellular rhodamine-123 accumulation at 0.125 uM incubated in dark condition for 90 mins by flow cytometry relative to control; type: cell-based
T1 sequence (P08183 whole entry): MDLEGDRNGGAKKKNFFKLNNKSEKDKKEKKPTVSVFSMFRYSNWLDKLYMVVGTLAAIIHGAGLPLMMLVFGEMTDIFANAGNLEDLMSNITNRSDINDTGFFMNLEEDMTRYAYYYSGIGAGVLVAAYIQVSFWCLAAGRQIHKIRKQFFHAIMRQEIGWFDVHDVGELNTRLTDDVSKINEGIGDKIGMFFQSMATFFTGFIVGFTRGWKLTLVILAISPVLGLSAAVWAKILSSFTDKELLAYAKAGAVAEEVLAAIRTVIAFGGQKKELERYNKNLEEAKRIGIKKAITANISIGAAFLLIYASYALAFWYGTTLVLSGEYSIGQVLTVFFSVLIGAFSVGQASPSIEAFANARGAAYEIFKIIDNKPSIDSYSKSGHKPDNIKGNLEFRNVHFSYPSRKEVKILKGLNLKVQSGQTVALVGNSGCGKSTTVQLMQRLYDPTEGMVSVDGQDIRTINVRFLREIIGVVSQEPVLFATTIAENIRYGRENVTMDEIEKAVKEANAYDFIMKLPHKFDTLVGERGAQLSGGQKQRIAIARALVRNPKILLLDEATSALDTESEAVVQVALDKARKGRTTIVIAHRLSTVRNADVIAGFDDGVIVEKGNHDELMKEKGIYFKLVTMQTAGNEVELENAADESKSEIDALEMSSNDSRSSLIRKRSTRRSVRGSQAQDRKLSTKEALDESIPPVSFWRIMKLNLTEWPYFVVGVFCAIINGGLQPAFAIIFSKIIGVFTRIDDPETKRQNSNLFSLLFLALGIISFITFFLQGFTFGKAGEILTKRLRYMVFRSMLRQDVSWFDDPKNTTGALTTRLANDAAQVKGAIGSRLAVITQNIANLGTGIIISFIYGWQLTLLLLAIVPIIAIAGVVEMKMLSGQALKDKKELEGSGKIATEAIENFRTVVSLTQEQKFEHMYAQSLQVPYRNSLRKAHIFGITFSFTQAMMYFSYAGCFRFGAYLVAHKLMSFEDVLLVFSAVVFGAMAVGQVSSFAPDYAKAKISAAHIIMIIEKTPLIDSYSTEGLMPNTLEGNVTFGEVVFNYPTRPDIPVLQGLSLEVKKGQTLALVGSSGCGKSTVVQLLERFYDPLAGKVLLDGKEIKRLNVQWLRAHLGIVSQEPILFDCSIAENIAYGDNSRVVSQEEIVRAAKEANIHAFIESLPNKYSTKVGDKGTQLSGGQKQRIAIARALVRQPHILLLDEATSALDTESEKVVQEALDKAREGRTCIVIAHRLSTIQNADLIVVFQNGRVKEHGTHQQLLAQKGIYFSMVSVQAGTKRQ
Method in brief: (§2)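 HepG2/ADR cells seeded at 5 × 10^5/well and given compound plus 10 μM Rho123 in the dark at 37 °C for 90 min. Cells washed twice in ice-cold PBS, resuspended in PBS, read by flow cytometry in FL1 (Em 525 nm). Fold of control = (treated fluorescence − background)/(Rho123-only fluorescence − background).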

[4] = molecular target: T1, ATP-dependent translocase ABCB1; assay: Inhibition of P-gp mediated efflux in adriamycin-resistant human HepG2 cells assessed as intracellular rhodamine-123 accumulation at 1 uM incubated in dark condition for 90 mins by flow cytometry; type: cell-based; method in brief: as §2
HepG2 [5] = assay: Multidrug resistance reversal activity in adriamycin-resistant human HepG2 cells xenografted in nude BALB/c mouse assessed as increase in mouse survival at 10 mg/kg, ip administered 2 hrs prior to ADR dosing at 5 mg/kg, ip on day 0/3/6 measured every day during compound dosing; type: functional, organism-based
Method in brief: (§3)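 Female BALB/c nude mice, 5 weeks old, implanted s.c. in the right flank with 1 × 10^7 HepG2/ADR cells. At about 60 mm3, randomized into groups of seven and dosed ip on days 0, 3, 6: compound 10 mg/kg given 2 h before ADR 5 mg/kg. Controls got saline with 0.5% DMSO and 5% Kolliphor HS 15. Tumor size and body weight measured daily; survival tracked. IR from mean tumor weights; Student's t test, P < 0.05.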

[6] = molecular target: T1, ATP-dependent translocase ABCB1; assay: Inhibition of P-gp mediated efflux in adriamycin-resistant human HepG2 cells assessed as intracellular rhodamine-123 accumulation at 10 uM incubated in dark condition for 90 mins by flow cytometry relative to control; type: cell-based; method in brief: as §2
[7] = molecular target: T1, ATP-dependent translocase ABCB1; assay: Inhibition of P-gp mediated efflux in adriamycin-resistant human HepG2 cells assessed as intracellular rhodamine-123 accumulation at 2 uM incubated in dark condition for 90 mins by flow cytometry relative to control; type: cell-based; method in brief: as §2
HepG2 [8] = assay: Cytotoxicity against adriamycin-resistant human HepG2 cells assessed as inhibition of cell proliferation after 48 hrs by MTT assay; type: functional, cell-based; settings: HepG2, 48 h; method in brief: as §1
[9] = Half life in Sprague-Dawley rat liver microsomes at 100 uM by HPLC-UV analysis; type: ADME, Microsome
HepG2 [10] = assay: Multidrug resistance reversal activity in adriamycin-resistant human HepG2 cells xenografted in nude BALB/c mouse assessed as tumor growth inhibition at 10 mg/kg, ip administered 2 hrs prior to ADR dosing at 5 mg/kg, ip on day 0/3/6 measured every day during compound dosing; type: functional; method in brief: as §3
NCI/ADR-RES = assay: Intrinsic cytotoxicity against human MCF7/ADR cells assessed as inhibition of cell proliferation after 48 hrs by MTT assay; type: cell-based; method in brief: as §1

- k el at 100 µM [1]: 1.33e-05 s⁻¹
- FC [3]: 1.34
- INH [4]: Active
- INH [6]: Active
- FC [7]: 2.74
- half-life at 100 µM [9]: 14.4 h
Compound: CC(=O)O[C@@H]1C[C@@H](OC(=O)c2ccccc2)/C(C)=C/[C@H]2[C@@H](OC(=O)c3ccccc3)[C@@H](C)[C@H](O)[C@]2(OC(C)=O)[C@H](O)[C@](C)(O)CCC1(C)C
- IC50 [2]: > 100 µM
- Activity (HepG2 [5]): Active
- IC50 (HepG2 [8]): > 150 µM
- TGI (HepG2 [10]): 62.89%
- IC50 (NCI/ADR-RES): > 150 µM
